Activity calls are given as the source filed them. The rule behind the calls is not given here.
Columns and labels:
MDA-MB-231 [1] = test: Induction of apoptosis in human MDA-MB-231 cells assessed as early apoptotic cells at 0.1 uM after 48 hrs by annexin V-FITC/propidium iodide staining-based flow cytometric analysis (reference value: […]); assay type: functional
MDA-MB-231 [2] = test: Effect on AKT phosphorylation in human MDA-MB-231 cells at 0.001 to 1 uM after 20 hrs by Western blot analysis; assay type: cell-based
Method in brief: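 MDA-MB-231 cells exposed to a concentration series for 20 h at 37 °C, lysed in RIPA with protease inhibitor cocktail, cleared by centrifugation, protein quantified by Bradford, resolved by SDS-PAGE, transferred to PVDF and immunoblotted.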

MDA-MB-231 [3] = test: Induction of apoptosis in human MDA-MB-231 cells assessed as viable cells at 0.3 uM after 48 hrs by annexin V-FITC/propidium iodide staining-based flow cytometric analysis (reference value: 94.4%); assay type: functional; details: MDA-MB-231, 48 h, read-out: Activity
MDA-MB-231 [4] = test: Cell cycle arrest in human MDA-MB-231 cells assessed as accumulation at G0/G1 phase at 0.1 to 0.3 uM after 24 to 48 hrs by flow cytometric analysis; assay type: functional, cell-based
MDA-MB-231 [5] = test: Induction of apoptosis in human MDA-MB-231 cells assessed as late apoptotic cells at 0.3 uM after 48 hrs by annexin V-FITC/propidium iodide staining-based flow cytometric analysis (reference value: 4.25%); assay type: functional
MDA-MB-231 [6] = test: Antitumor activity against human MDA-MB-231 cells xenografted in SCID mouse assessed as tumor growth inhibition at 7.5 to 15 mg/kg/day, po qd administered for 18 days measured every 3 days during compound dosing; assay type: functional, organism-based
Method in brief: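 SCID mice (5–6 weeks) were injected subcutaneously with 100 μL of exponential-phase MDA-MB-231 cells (5 × 10^7 per mL). They were randomized at 150–200 mm3 tumor volume (6 per group) and dosed orally once daily for 18 days in sterile water with 25% PEG400 plus 5% DMSO, with a vehicle group. Tumor volume (ab2/2) was measured every 3 days.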

MDA-MB-231 [7] = test: Induction of apoptosis in human MDA-MB-231 cells assessed as late apoptotic cells at 0.03 uM after 24 hrs by annexin V-FITC/propidium iodide staining-based flow cytometric analysis (reference value: 2.67%); assay type: functional
Rattus norvegicus = test: Apparent volume of distribution at steady state in Sprague-Dawley rat at 10 mg/kg, po by LC/MS analysis; assay type: ADME, organism-based; design: dose 10 mg/kg, route oral; details: in vivo
Method in brief: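 Single oral gavage dose in male Sprague-Dawley rats fasted overnight; serial blood drawn via surgically placed jugular vein catheters at set times, plasma separated at once and measured by HPLC-MS/MS; noncompartmental parameters fitted; n=5.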

[8] = biological target: Proto-oncogene tyrosine-protein kinase Src (Homo sapiens, UniProt P12931)
Sequence of Proto-oncogene tyrosine-protein kinase Src (P12931 2-536 limits assumed): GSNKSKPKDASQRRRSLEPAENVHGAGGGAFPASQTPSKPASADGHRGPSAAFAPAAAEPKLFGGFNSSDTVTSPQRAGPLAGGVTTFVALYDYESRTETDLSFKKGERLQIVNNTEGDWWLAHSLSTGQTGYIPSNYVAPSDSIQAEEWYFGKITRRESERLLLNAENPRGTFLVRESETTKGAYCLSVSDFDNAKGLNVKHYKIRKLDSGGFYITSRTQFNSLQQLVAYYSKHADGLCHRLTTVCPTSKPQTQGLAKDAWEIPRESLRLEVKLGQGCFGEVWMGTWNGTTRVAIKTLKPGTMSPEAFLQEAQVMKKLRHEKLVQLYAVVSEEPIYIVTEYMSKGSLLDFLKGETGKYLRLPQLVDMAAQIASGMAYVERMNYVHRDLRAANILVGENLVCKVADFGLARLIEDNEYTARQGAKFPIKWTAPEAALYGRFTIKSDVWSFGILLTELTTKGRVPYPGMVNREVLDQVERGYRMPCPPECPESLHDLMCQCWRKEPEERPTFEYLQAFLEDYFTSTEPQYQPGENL

Vdss(app) (Rattus norvegicus): 38.57 L/kg | IC50 [8]: 0.9 nM
SMILES: CCn1nc(C#Cc2cc(C(=O)Nc3ccc(CN4CCN(C)CC4)c(C(F)(F)F)c3)ccc2C)c2c(N)ncnc21
Activity (MDA-MB-231 [1]): 13.9% | Activity (MDA-MB-231 [2]): inactive | viability at 0.3 µM (MDA-MB-231 [3]): 63.2% | Activity (MDA-MB-231 [4]): Active | Activity (MDA-MB-231 [5]): 10.3% | TGI (MDA-MB-231 [6]): Active | Activity (MDA-MB-231 [7]): 3.92%
